Reference: ChEMBL document CHEMBL4118251 (J Med Chem, 2018)
pEC50, pIC50: −log10 of the molar value. Peptide text beside a SMILES is read from it.

Assays:
[1] = biological target: T1, Glucagon-like peptide 1 receptor (Homo sapiens, UniProt P43220); assay: Displacement of [125I]GLP-1 from human GLP1R expressed in HEK293 cell membranes after 180 mins by microbeta counting method
Summary of the method: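 Membranes from HEK-293 cells expressing human GLP-1 receptor (1 μg protein/well) were coated on WGA SPA beads. […] The buffer was HEPES pH 7.4 with EDTA, NaCl, MgCl2, CaCl2, protease inhibitors and 0.1% BSA. Plates were read after a 180 min delay.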

Glucagon receptor = Glucagon receptor (Homo sapiens, UniProt P47871); assay: Agonist activity at human glucagon receptor expressed in HEK293 cells assessed as cAMP accumulation after 30 mins by HTRF assay; type: functional, cell-based
[2] = biological target: T2, Gastric inhibitory polypeptide receptor (Homo sapiens, UniProt P48546); assay: Agonist activity at human GIP receptor expressed in HEK293 cells assessed as cAMP accumulation after 30 mins by HTRF assay; type: functional, cell-based
T2 sequence (P48546 whole entry): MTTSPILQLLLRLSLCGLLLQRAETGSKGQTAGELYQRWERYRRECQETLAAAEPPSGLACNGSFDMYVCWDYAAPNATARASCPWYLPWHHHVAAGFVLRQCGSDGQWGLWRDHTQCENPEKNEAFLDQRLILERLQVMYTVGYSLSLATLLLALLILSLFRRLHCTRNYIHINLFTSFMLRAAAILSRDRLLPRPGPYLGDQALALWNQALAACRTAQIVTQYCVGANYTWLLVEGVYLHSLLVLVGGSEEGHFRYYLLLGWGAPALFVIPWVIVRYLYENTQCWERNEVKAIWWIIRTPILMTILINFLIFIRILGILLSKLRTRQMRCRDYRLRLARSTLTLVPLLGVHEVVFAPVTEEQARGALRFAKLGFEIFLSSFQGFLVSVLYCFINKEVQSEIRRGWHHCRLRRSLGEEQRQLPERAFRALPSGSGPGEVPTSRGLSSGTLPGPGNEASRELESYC

Homo sapiens [3] = species: Homo sapiens; assay: Selectivity ratio of EC50 for human GIP receptor expressed in HEK293 cells to EC50 for human GLP1R expressed in HEK293 cells; type: cell-based
Summary of the method: (§1)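 HEK293 lines stably expressing human or monkey receptor were detached with accutase. Cells were resuspended at 400 000 cells/mL in HBSS/20 mM HEPES/0.1% BSA/2 mM IBMX and exposed to peptide for 30 min at room temperature. cAMP was read by HTRF (665/620 nm) after 1 h lysis.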

[4] = biological target: T1, Glucagon-like peptide 1 receptor; assay: Agonist activity at human GLP1R expressed in HEK293 cells assessed as cAMP accumulation after 30 mins by HTRF assay; type: functional, cell-based
[5] = Solubility in pH 4.5 acetate buffer at 10 mg/ml after 2 hrs in presence of 0.5% phenol by UPLC-UV analysis; type: physicochemical
Summary of the method: (§2)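 Buffers were 100 mM sodium acetate pH 4.5 or 100 mM sodium phosphate pH 7.4, with or without 0.5% phenol. Solid peptide was dispersed at 10 mg/mL, with content corrected by UPLC-MS and ion chromatography, and gently agitated for 2 h. After centrifugation (15 min, 3000 rcf), the supernatant was diluted 1:10 and quantified by UPLC-UV against a DMSO standard curve.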

[6] = Solubility in pH 4.5 phosphate buffer at 10 mg/ml after 2 hrs in presence of 0.5% phenol by UPLC-UV analysis; type: physicochemical
[7] = Solubility in pH 4.5 acetate buffer at 10 mg/ml after 2 hrs by UPLC-UV analysis; type: physicochemical; summary of the method: as §2
Homo sapiens [8] = species: Homo sapiens; assay: Selectivity ratio of EC50 for human glucagon receptor expressed in HEK293 cells to EC50 for human GLP1R expressed in HEK293 cells; type: cell-based; summary of the method: as §1
[9] = Solubility in pH 4.5 acetate buffer at 10 mg/ml after 2 hrs by UPLC-UV analysis

Sequence of Glucagon receptor (P47871 whole entry): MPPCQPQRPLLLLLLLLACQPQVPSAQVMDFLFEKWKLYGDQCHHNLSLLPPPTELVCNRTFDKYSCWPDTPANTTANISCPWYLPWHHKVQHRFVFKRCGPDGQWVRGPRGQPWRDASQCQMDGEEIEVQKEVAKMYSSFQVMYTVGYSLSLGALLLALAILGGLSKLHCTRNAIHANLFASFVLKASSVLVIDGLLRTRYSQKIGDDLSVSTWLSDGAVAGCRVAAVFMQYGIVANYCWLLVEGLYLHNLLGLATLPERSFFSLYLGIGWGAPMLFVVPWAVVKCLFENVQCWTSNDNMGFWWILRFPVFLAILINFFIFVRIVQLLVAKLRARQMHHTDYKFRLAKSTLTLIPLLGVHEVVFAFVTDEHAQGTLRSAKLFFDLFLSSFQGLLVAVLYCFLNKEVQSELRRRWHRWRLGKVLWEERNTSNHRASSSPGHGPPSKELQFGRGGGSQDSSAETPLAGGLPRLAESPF
T1 sequence (P43220 whole entry): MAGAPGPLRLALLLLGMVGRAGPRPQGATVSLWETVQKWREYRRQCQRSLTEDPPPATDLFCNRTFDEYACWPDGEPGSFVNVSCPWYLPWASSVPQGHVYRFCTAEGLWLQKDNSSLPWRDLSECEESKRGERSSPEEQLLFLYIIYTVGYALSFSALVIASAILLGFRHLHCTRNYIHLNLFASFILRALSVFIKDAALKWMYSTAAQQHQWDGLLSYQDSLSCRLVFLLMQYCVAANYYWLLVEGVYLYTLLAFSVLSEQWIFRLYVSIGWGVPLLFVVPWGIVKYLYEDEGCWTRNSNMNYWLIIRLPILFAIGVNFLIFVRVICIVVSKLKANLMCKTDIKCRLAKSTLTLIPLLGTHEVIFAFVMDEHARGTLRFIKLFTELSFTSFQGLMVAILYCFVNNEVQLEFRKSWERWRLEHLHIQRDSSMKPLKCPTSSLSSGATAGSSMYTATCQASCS

Compound | pIC50 [1] | pEC50 (Glucagon receptor) | pEC50 [2] | Ratio EC50 (Homo sapiens [3]) | pEC50 [4] | solubility at 2 h [5] [µg/mL] | solubility at 2 h [6] [µg/mL] | solubility at 2 h [7] [µg/mL] | Ratio EC50 (Homo sapiens [8]) | solubility at 2 h [9] [µg/mL]
CC[C@H](C)[C@H](NC(=O)[C@H](Cc1ccccc1)NC(=O)[C@H](CC(C)C)NC(=O)[C@H](CCCCN)NC(=O)[C@H](C)NC(=O)[C@H](CCCNC(=N)N)NC(=O)[C@H](CCC(N)=O)NC(=O)[C@H](CCC(=O)O)NC(=O)[C@H](CC(=O)O)NC(=O)[C@H](CC(C)C)NC(=O)[C@H](CCC(N)=O)NC(=O)[C@H](CCCCN)NC(=O)[C@H](CO)NC(=O)[C@H](CC(C)C)NC(=O)[C@H](CC(=O)O)NC(=O)[C@H](CO)NC(=O)[C@@H](NC(=O)[C@H](Cc1ccccc1)NC(=O)[C@@H](NC(=O)CNC(=O)[C@H](CCC(N)=O)NC(=O)C(C)(C)NC(=O)[C@@H](N)Cc1cnc[nH]1)[C@@H](C)O)[C@@H](C)O)C(=O)N[C@@H](CCC(=O)O)C(=O)N[C@@H](Cc1c[nH]c2ccccc12)C(=O)N[C@@H](CC(C)C)C(=O)NC(C)(C)C(=O)N[C@@H](C)C(=O)NCC(=O)NCC(=O)N1CCC[C@H]1C(=O)N[C@@H](CO)C(=O)N[C@@H](CO)C(=O)NCC(=O)N[C@@H](C)C(=O)N1CCC[C@H]1C(=O)N1CCC[C@H]1C(=O)N1CCC[C@H]1C(=O)N[C@@H](CO)C(N)=O | 7.59 |  |  |  |  |  |  |  |  | 
CCCCCCCCCCCCCCCCC(=O)N[C@@H](CCC(=O)NCCCC[C@H](NC(=O)[C@H](CCC(N)=O)NC(=O)[C@H](CCCCN)NC(=O)[C@H](CO)NC(=O)[C@H](CC(C)C)NC(=O)[C@H](CC(=O)O)NC(=O)[C@H](CO)NC(=O)[C@@H](NC(=O)[C@H](Cc1ccccc1)NC(=O)[C@@H](NC(=O)CNC(=O)[C@H](CCC(N)=O)NC(=O)C(C)(C)NC(=O)[C@@H](N)Cc1cnc[nH]1)[C@@H](C)O)[C@@H](C)O)C(=O)N[C@@H](CC(=O)O)C(=O)N[C@@H](CCC(=O)O)C(=O)N[C@@H](CCC(N)=O)C(=O)N[C@@H](CCCNC(=N)N)C(=O)N[C@@H](C)C(=O)N[C@@H](CCCCN)C(=O)N[C@@H](CC(C)C)C(=O)N[C@@H](Cc1ccccc1)C(=O)N[C@H](C(=O)N[C@@H](CCC(=O)O)C(=O)N[C@@H](Cc1c[nH]c2ccccc12)C(=O)N[C@@H](CC(C)C)C(=O)NC(C)(C)C(=O)N[C@@H](C)C(=O)NCC(=O)NCC(=O)N1CCC[C@H]1C(=O)N[C@@H](CO)C(=O)N[C@@H](CO)C(=O)NCC(=O)N[C@@H](C)C(=O)N1CCC[C@H]1C(=O)N1CCC[C@H]1C(=O)N1CCC[C@H]1C(=O)N[C@@H](CO)C(N)=O)[C@@H](C)CC)C(=O)O |  | 10.81 | 8.94 | 181 | 11.19 |  |  |  |  | 
CCCCCCCCCCCCCCCCC(=O)N[C@@H](CCC(=O)N[C@@H](CCC(=O)NCCCC[C@H](NC(=O)[C@H](CCC(N)=O)NC(=O)[C@H](CCCCN)NC(=O)[C@H](CO)NC(=O)[C@H](CC(C)C)NC(=O)[C@H](CC(=O)O)NC(=O)[C@H](CO)NC(=O)[C@@H](NC(=O)[C@H](Cc1ccccc1)NC(=O)[C@@H](NC(=O)CNC(=O)[C@H](CCC(N)=O)NC(=O)C(C)(C)NC(=O)[C@@H](N)Cc1cnc[nH]1)[C@@H](C)O)[C@@H](C)O)C(=O)N[C@@H](CC(=O)O)C(=O)N[C@@H](CCC(=O)O)C(=O)N[C@@H](CCC(N)=O)C(=O)N[C@@H](CCCNC(=N)N)C(=O)N[C@@H](C)C(=O)N[C@@H](CCCCN)C(=O)N[C@@H](CC(C)C)C(=O)N[C@@H](Cc1ccccc1)C(=O)N[C@H](C(=O)N[C@@H](CCC(=O)O)C(=O)N[C@@H](Cc1c[nH]c2ccccc12)C(=O)N[C@@H](CC(C)C)C(=O)NC(C)(C)C(=O)N[C@@H](C)C(=O)NCC(=O)NCC(=O)N1CCC[C@H]1C(=O)N[C@@H](CO)C(=O)N[C@@H](CO)C(=O)NCC(=O)N[C@@H](C)C(=O)N1CCC[C@H]1C(=O)N1CCC[C@H]1C(=O)N1CCC[C@H]1C(=O)N[C@@H](CO)C(N)=O)[C@@H](C)CC)C(=O)O)C(=O)O |  | 10.56 | 8.69 |  | 11.66 | 1200 | ≥ 10000 | ≥ 10000 | 13 | ≥ 10000
CCCCCCCCCCCCCCCCCCC(=O)N[C@@H](CCC(=O)NCCCC[C@H](NC(=O)[C@H](CCC(N)=O)NC(=O)[C@H](CCCCN)NC(=O)[C@H](CO)NC(=O)[C@H](CC(C)C)NC(=O)[C@H](CC(=O)O)NC(=O)[C@H](CO)NC(=O)[C@@H](NC(=O)[C@H](Cc1ccccc1)NC(=O)[C@@H](NC(=O)CNC(=O)[C@H](CCC(N)=O)NC(=O)C(C)(C)NC(=O)[C@@H](N)Cc1cnc[nH]1)[C@@H](C)O)[C@@H](C)O)C(=O)N[C@@H](CC(=O)O)C(=O)N[C@@H](CCC(=O)O)C(=O)N[C@@H](CCC(N)=O)C(=O)N[C@@H](CCCNC(=N)N)C(=O)N[C@@H](C)C(=O)N[C@@H](CCCCN)C(=O)N[C@@H](CC(C)C)C(=O)N[C@@H](Cc1ccccc1)C(=O)N[C@H](C(=O)N[C@@H](CCC(=O)O)C(=O)N[C@@H](Cc1c[nH]c2ccccc12)C(=O)N[C@@H](CC(C)C)C(=O)NC(C)(C)C(=O)N[C@@H](C)C(=O)NCC(=O)NCC(=O)N1CCC[C@H]1C(=O)N[C@@H](CO)C(=O)N[C@@H](CO)C(=O)NCC(=O)N[C@@H](C)C(=O)N1CCC[C@H]1C(=O)N1CCC[C@H]1C(=O)N1CCC[C@H]1C(=O)N[C@@H](CO)C(N)=O)[C@@H](C)CC)C(=O)O |  | 11.17 | 9.99 | 73 | 11.85 |  |  |  | 5 | 
CC[C@H](C)[C@H](NC(=O)[C@H](Cc1ccccc1)NC(=O)[C@H](CC(C)C)NC(=O)[C@H](CCCCN)NC(=O)[C@H](C)NC(=O)[C@H](CS)NC(=O)[C@H](CCC(N)=O)NC(=O)[C@H](CCC(=O)O)NC(=O)[C@H](CC(=O)O)NC(=O)[C@H](CC(C)C)NC(=O)[C@H](CCC(N)=O)NC(=O)[C@H](CCCCN)NC(=O)[C@H](CO)NC(=O)[C@H](CC(C)C)NC(=O)[C@@H](N)CC(=O)O)C(=O)N[C@@H](CCC(=O)O)C(=O)N[C@@H](Cc1c[nH]c2ccccc12)C(=O)N[C@@H](CC(C)C)C(=O)N[C@@H](C)C(=O)N[C@@H](C)C(=O)NCC(=O)NCC(=O)N1CCC[C@H]1C(=O)N[C@@H](CO)C(=O)N[C@@H](CO)C(=O)NCC(=O)N[C@@H](C)C(=O)N1CCC[C@H]1C(=O)N1CCC[C@H]1C(=O)N1CCC[C@H]1C(=O)N[C@@H](CS)C(N)=O (H-DLSKQLDEQCAKLFIEWLAAGGPSSGAPPPC-NH2) | 5.95 |  | < 4.00 |  |  |  |  |  |  | 
